Results on three compounds are retold here after ChEMBL document CHEMBL3808280, “GroEL/ES inhibitors as potential antibiotics” (Bioorg Med Chem Lett, 2016).

≈ marks a conversion by molar mass, not a printed value. Calls of active or inactive are those of the source. The rule behind the calls is not given here.

One data set concerns Enterococcus faecium. The experiment in a line: Antibacterial activity against multidrug resistant Enterococcus faecium NCTC 7171 (ATCC 19434) assessed as reduction in bacterial growth incubated for 6 to 8 hrs. Format: functional, organism-based. The method in brief: (§1)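 Broth proliferation assay. S. aureus and MRSA grown in ATCC Medium 18, other pathogens in Brain Heart Infusion. Stagnant incubation at 37°C under breathable seal. OD600 read at mid-log (6-8 h) and corrected with bacteria-free baseline plates. EC50 by variable-slope nonlinear fit, at least triplicate.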

In data set [1] the test system is Staphylococcus aureus. The experiment in a line: Antibacterial activity against methicillin resistant Staphylococcus aureus subsp. aureus HPV107 (ATCC BAA-44) assessed as reduction in bacterial growth incubated for 6 to 8 hrs. It is filed as functional, organism-based. In a few lines:
as §1

Data set [2] concerns Staphylococcus aureus. Nature of the data set: Antibacterial activity against Staphylococcus aureus subsp. aureus Seattle 1945 (ATCC 25923) assessed as inhibition of visual growth after 24 hrs. Format: functional. The method in brief: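 MIC assay in Tryptic Soy broth (ATCC Medium 18). An overnight culture was diluted 5-fold, grown 1 h at 37°C, then diluted to OD600 0.01 (~10⁷ CFU/ml). Compounds were added in DMSO at fixed final concentrations (e.g. vancomycin 1.2-2.2 µM).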

Data set [3] has as its system Staphylococcus aureus. Nature of the data set: Bactericidal activity against Staphylococcus aureus subsp. aureus Seattle 1945 (ATCC 25923) at 4 times MIC up to 24 hrs by agar dilution method. It is filed as functional, organism-based. The method in brief:
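Time-kill in ATCC Medium 18. […] Viable counts were taken at 0, 1, 2, 4, 6 and 24 h by dilution and plating on Medium 18 agar. Values are averages of triplicates.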

In data set [4] the test system is Klebsiella pneumoniae subsp. pneumoniae. Nature of the data set: Antibacterial activity against multidrug resistant Klebsiella pneumoniae subsp. pneumoniae NCTC 9633 (ATCC 13883) assessed as reduction in bacterial growth incubated for 6 to 8 hrs. It is filed as functional, organism-based. The method in brief: as §1
A further data set deals with Acinetobacter baumannii. The experiment in a line: Antibacterial activity against multidrug resistant Acinetobacter baumannii 2208 (ATCC 19606) assessed as reduction in bacterial growth incubated for 6 to 8 hrs. Format: functional. The method in brief: as §1
The test system of a further data set is Pseudomonas aeruginosa. Nature of the data set: Antibacterial activity against multidrug resistant Pseudomonas aeruginosa NCTC 10332 (ATCC 10145) assessed as reduction in bacterial growth incubated for 6 to 8 hrs. It is filed as functional, organism-based. The method in brief:
as §1

The subject of another data set is Enterobacter cloacae. The experiment in a line: Antibacterial activity against multidrug resistant Enterobacter cloacae subsp. cloacae CDC 442-68 (ATCC 13047) assessed as reduction in bacterial growth incubated for 6 to 8 hrs. Format: functional, organism-based. The method in brief:
as §1

Data set [5] relates to Staphylococcus aureus. The experiment in a line: Antibacterial activity against methicillin susceptible Staphylococcus aureus subsp. aureus Seattle 1945 (ATCC 25923) assessed as reduction in bacterial growth incubated for 6 to 8 hrs.
Data set [6] deals with T1, E. coli GroEL/ES (Escherichia coli, UniProt P0A6F5). The experiment in a line: Inhibition of Escherichia coli GroEL/GroES using Escherichia coli GroEL expressed in Escherichia coli DH5alpha cells and Escherichia coli GroES expressed in Escherichia coli BL21(DE3) cells assessed as inhibition of denatured rhodanese refolding by measuring reduction in thiocyanate production incubated for 60 mins by micro plate reader analysis. The method in brief:
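Urea-denatured rhodanese bound to GroEL/GroES in folding buffer containing thiosulfate. After 60 min at 37°C, thiocyanate reaction (KCN, thiosulfate, phosphate) run, then formaldehyde quench and ferric nitrate added. Fe(SCN)3 read at 460 nm after 15 min RT, with protein-free baseline plates.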

Data set [7] concerns the target T1, E. coli GroEL/ES. The experiment in a line: Inhibition of Escherichia coli GroEL/GroES using Escherichia coli GroEL expressed in Escherichia coli DH5alpha cells and Escherichia coli GroES expressed in Escherichia coli BL21(DE3) cells assessed as reduction in native refolded rhodanese-mediated thiocyanate production by micro plate reader analysis.
Data set [8] deals with T1, E. coli GroEL/ES. Nature of the data set: Inhibition of Escherichia coli GroEL/GroES using Escherichia coli GroEL expressed in Escherichia coli DH5alpha cells and Escherichia coli GroES expressed in Escherichia coli BL21(DE3) cells assessed as reduction in pig heart native refolded MDH-mediated NADH production by micro plate reader analysis. The method in brief: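 Native MDH counter-screen. GroEL/ES-dMDH refolding run 60 min at 37°C, then EDTA-quenched without compound. IC50 averaged from at least triplicate.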

The target of data set [9] is T1, E. coli GroEL/ES. The experiment in a line: Inhibition of Escherichia coli GroEL/GroES using Escherichia coli GroEL expressed in Escherichia coli DH5alpha cells and Escherichia coli GroES expressed in Escherichia coli BL21(DE3) cells assessed as inhibition of denatured pig heart MDH refolding by measuring reduction in NADH production incubated for 60 mins by micro plate reader analysis. In a few lines:
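Denatured MDH (guanidine-HCl/DTT, 30 min RT) bound to GroEL with GroES in Tris pH 7.4, KCl, MgCl2, DTT buffer. 60 min at 37°C, EDTA quench to 100 mM. Refolded MDH activity read with mesoxalate/NADH at 340 nm. Log-averaged IC50 from replicates.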

Data set [10] deals with Escherichia coli. Nature of the data set: Antibacterial activity against Escherichia coli DH5alpha assessed as reduction in bacterial growth incubated for 6 to 8 hrs. It is filed as functional, organism-based. The conditions noted are these: DH5[alpha].
Data set [11] has as its system Escherichia coli. The experiment in a line: Antibacterial activity against acrB-deficient Escherichia coli MC4100 assessed as reduction in bacterial growth incubated for 6 to 8 hrs. It is filed as functional, organism-based.
The subject of data set [12] is Escherichia coli. Nature of the data set: Antibacterial activity against Escherichia coli SM101 assessed as reduction in bacterial growth incubated for 12 hrs by UV-Vis spectrophotometric analysis. It is filed as functional, organism-based. The settings on record: SM101, 12 h.
In a further data set the test system is Bacillus subtilis. The experiment in a line: Antibacterial activity against Bacillus subtilis 168 assessed as reduction in bacterial growth incubated for 6 to 8 hrs. It is filed as functional, organism-based. The conditions noted are these: subsp. subtilis str. 168.
Data set [13] addresses T2, HSP60/HSP10 (Homo sapiens, UniProt P10809). Nature of the data set: Inhibition of human HSP60/HSP10 expressed in Escherichia coli Rosetta2(DE3) cells assessed as inhibition of denatured pig heart MDH refolding by measuring reduction in NADH production incubated for 60 mins by micro plate reader analysis. The method in brief:
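Pig heart MDH was denatured in guanidine-HCl (dMDH) and complexed with HSP60, then HSP10, in Tris pH 7.4/KCl/MgCl2/DTT buffer. EDTA quench (100 mM final); refolded MDH activity was followed with mesoxalate/NADH at 340 nm.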

For data set [14], the target named is T2, HSP60/HSP10. The experiment in a line: Inhibition of human HSP60/HSP10 expressed in Escherichia coli Rosetta2(DE3) cells assessed as reduction in denatured pig heart MDH ATPase activity by malachite green dye based assay.
A short description of data set [15]: Cytotoxicity against human THLE3 cells assessed as reduction in cell viability after 48 hrs by alamar blue assay. The settings on record: THLE3, 48 h. Format: cell-based.
For another data set, the system named is HEK293. Nature of the data set: Cytotoxicity against HEK293 cells assessed as reduction in cell viability after 48 hrs by alamar blue assay. It is filed as cell-based. The conditions noted are these: Homo sapiens, HEK293, 48 h.
The nature of data set [16]: Therapeutic index, ratio of EC50 for human THLE3 cells to EC50 for Staphylococcus aureus subsp. aureus Seattle 1945 (ATCC 25923). It is filed as cell-based. The conditions noted are these: read-out: Ratio EC50.
A short description of data set [17]: Therapeutic index, ratio of EC50 for HEK293 cells to EC50 for Staphylococcus aureus subsp. aureus Seattle 1945 (ATCC 25923). Format: cell-based. The settings on record: human, read-out: Ratio EC50.
Data set [18] has as its target T1, E. coli GroEL/ES. Nature of the data set: Inhibition of Escherichia coli GroEL/GroES using Escherichia coli GroEL expressed in Escherichia coli DH5alpha cells and Escherichia coli GroES expressed in Escherichia coli BL21(DE3) cells assessed as reduction in denatured pig heart MDH ATPase activity by malachite green dye based assay.

T1 sequence (P0A6F5 whole entry, looked up): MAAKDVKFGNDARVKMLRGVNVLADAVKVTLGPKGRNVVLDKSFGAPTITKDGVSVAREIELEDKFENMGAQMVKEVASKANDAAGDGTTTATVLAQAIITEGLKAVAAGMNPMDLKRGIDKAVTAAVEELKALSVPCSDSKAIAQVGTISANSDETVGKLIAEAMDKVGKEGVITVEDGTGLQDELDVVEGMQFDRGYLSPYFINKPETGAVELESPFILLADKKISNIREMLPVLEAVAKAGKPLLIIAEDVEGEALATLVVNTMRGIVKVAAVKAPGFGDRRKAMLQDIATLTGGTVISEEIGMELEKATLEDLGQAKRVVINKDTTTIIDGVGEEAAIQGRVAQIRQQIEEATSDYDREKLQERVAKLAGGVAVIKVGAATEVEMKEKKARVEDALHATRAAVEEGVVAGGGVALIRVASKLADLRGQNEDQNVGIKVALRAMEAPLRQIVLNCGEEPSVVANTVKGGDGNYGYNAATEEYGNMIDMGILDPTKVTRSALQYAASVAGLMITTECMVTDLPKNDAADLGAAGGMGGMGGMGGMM
T2 sequence (P10809 whole entry): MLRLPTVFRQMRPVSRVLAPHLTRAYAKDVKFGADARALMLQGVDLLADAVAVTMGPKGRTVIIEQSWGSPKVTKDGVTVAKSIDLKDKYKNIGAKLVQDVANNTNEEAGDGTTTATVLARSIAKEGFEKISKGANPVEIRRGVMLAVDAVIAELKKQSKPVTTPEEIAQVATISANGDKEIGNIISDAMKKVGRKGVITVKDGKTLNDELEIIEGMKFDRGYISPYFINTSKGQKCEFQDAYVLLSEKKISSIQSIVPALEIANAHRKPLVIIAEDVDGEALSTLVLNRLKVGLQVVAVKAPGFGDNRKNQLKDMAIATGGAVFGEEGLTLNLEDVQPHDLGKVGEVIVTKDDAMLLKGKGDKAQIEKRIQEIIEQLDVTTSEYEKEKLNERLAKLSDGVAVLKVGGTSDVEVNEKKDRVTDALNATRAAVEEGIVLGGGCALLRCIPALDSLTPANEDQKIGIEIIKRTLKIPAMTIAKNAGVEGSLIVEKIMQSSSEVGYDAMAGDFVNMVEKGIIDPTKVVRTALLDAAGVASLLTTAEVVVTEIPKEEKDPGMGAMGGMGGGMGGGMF
T2 sequence (P61604 whole entry, further chain): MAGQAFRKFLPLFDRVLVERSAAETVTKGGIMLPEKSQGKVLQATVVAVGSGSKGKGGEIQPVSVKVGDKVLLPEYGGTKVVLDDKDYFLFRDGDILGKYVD

Regarding `CN[C@@H](CC(C)C)C(=O)N[C@H]1C(=O)N[C@@H](CC(N)=O)C(=O)N[C@H]2C(=O)N[C@H]3C(=O)N[C@H](C(=O)N[C@@H](C(=O)O)c4cc(O)cc(O)c4-c4cc3ccc4O)[C@H](O)c3ccc(c(Cl)c3)Oc3cc2cc(c3O[C@H]2O[C@@H](CO)[C@H](O)[C@@H](O)[C@@H]2O[C@@H]2C[C@@](C)(N)[C@@H](O)[C@@H](C)O2)Oc2ccc(cc2Cl)[C@H]1O`, the EC50 in the data set with Enterococcus faecium was 0.3 µM; in the data set with Staphylococcus aureus [1], 0.17 µM; in [4] it was over 100 µM; in the data set on Acinetobacter baumannii, 17 µM; in the data set with Pseudomonas aeruginosa it was 74 µM; in the data set on Enterobacter cloacae, over 100 µM. For the same compound, the EC50 in the data set with Staphylococcus aureus [5] is 0.2 µM. For the same compound, the MIC in the data set with Staphylococcus aureus [2] was determined as 1.6 µM (≈ 2.32 µg/mL). Besides, in the data set on Staphylococcus aureus [3], the result was Active.
`Cn1c(=O)c(C(=O)Nc2ccncc2)c(O)c2ccccc21`: the IC50 at E. coli GroEL/ES [6] is 6.8 µM; on E. coli GroEL/ES [7] it was over 100 µM; on E. coli GroEL/ES [8], over 62.5 µM; on E. coli GroEL/ES [9], 5.7 µM; on HSP60/HSP10 [13], over 100 µM; at HSP60/HSP10 [14], over 250 µM. Moreover, the EC50 is over 100 µM in the data set with Escherichia coli [10]; 21 µM in the data set with Escherichia coli [11]; 3.3 µM in the data set with Escherichia coli [12]; 0.47 µM in the data set on Bacillus subtilis; over 100 µM in the data set on Enterococcus faecium; 1.3 µM with Staphylococcus aureus [1]. Also, the half-maximal effective concentration (EC50) (in data set [15]; in the data set on HEK293; in data set [4]; with Acinetobacter baumannii; in the data set on Pseudomonas aeruginosa; in the data set with Enterobacter cloacae) was over 100 µM throughout. In the data set on Staphylococcus aureus [5], the EC50 came to 1.8 µM. Further, the MIC in the data set on Staphylococcus aureus [2] was determined as 8 µM (≈ 2.36 µg/mL). Also, the result in the data set with Staphylococcus aureus [3] was Active. For the same compound, the selectivity ratio in data set [16] and in data set [17] was over 55 throughout.
For the compound `O=C(Nc1ccc(Sc2nc3ccccc3s2)c(Cl)c1)c1cc(Br)cc(Br)c1O`, the IC50 at E. coli GroEL/ES [6] is 1.4 µM; at E. coli GroEL/ES [7] it was over 100 µM; at E. coli GroEL/ES [8] it was 7.1 µM; at E. coli GroEL/ES [9] it was 1.4 µM; on E. coli GroEL/ES [18] it was over 250 µM; on HSP60/HSP10 [13], 5.5 µM. Moreover, the IC50 at HSP60/HSP10 [14] is 3.6 µM. Moreover, the concentration giving a half-maximal response (EC50) was over 100 µM in the data set with Escherichia coli [10]; 2.3 µM in the data set on Escherichia coli [11]; 0.33 µM in the data set on Escherichia coli [12]; 0.1 µM with Bacillus subtilis; 0.15 µM in the data set with Enterococcus faecium; 0.13 µM in the data set with Staphylococcus aureus [1]. In addition, the EC50 in [15] is 12 µM; in the data set on HEK293, 78 µM; in [4], over 100 µM; in the data set with Acinetobacter baumannii, 30 µM; with Pseudomonas aeruginosa it was over 100 µM; in the data set on Enterobacter cloacae, over 100 µM. Further, in the data set with Staphylococcus aureus [5], the concentration for a half-maximal effect (EC50) stood at 0.2 µM. Moreover, the MIC in the data set with Staphylococcus aureus [2] was 0.6 µM (≈ 0.342 µg/mL). Moreover, the outcome in the data set on Staphylococcus aureus [3] was Active. Also, the selectivity ratio in [16] was determined as 60; in [17], 390.
